ChEMBL document CHEMBL4382245, “Balancing reactivity and antitumor activity: heteroarylthioacetamide derivatives as potent and time-dependent inhibitors of EGFR” (Eur J Med Chem, 2019)

Experiments:
[1] = Cysteine reactivity in pH 10 CAPS buffer assessed as half life for cysteine-compound adduct formation at 10 uM after 24 hrs in presence of 100 molar excess cysteine by LC-MS analysis
Method in brief: (§1)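 Compound at 10 µM added to freshly prepared 1 mM cysteine (1:100) in 50 mM CAPS pH 10, ionic strength 0.15 M with KCl; 37 °C; Cys-conjugate measured after 24 h by LC-MS in MRM mode. Half-life from LC-MS; conjugate peak area scaled to the 2-chloroacetamide conjugate set at 10,000.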

[2] = Cysteine reactivity in pH 10 CAPS buffer assessed as peak area for cysteine-compound adduct formation at 10 uM after 24 hrs in presence of 100 molar excess cysteine by LC-MS analysis relative to 2-chloro-N-(4-((3-chloro-4-fluorophenyl)amino)-7-ethoxyquinazolin-6-yl)acetamide; method in brief: as §1
[3] = target: T1, Epidermal growth factor receptor (Homo sapiens, UniProt P00533); test: Inhibition of wild type EGFR autophosphorylation in human A549 cells by Western blot analysis; assay type: cell-based
NCI-H1975 = test: cells; assay type: functional, cell-based; details: Homo sapiens, NCI-H1975, 72 h
[4] = target: T1, Epidermal growth factor receptor; details: A549, at 1 µM
[5] = target: T1, Epidermal growth factor receptor; details: A549, at 1 µM; remark: listed apart in the source
[6] = test system: Epidermal growth factor receptor (Homo sapiens), P00533 [L858R,T790M]; details: NCI-H1975, at 0.1 µM
[7] = test system: Epidermal growth factor receptor (Homo sapiens), P00533 [L858R,T790M]; details: NCI-H1975, at 1 µM
[8] = Drug uptake in human A549 cells at 1 uM after 1 hr by LC-MS analysis; assay type: ADME, cell-based; details: a549, 1 h
Method in brief: (§2)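 A549 cells plated at 1,000,000 per 25 cm2 dish, dosed after 24 h at 1 µM final (0.1% DMSO), 1 h at 37 °C. Harvested at once or 8 h after three washes with fresh medium. Ethanol extraction, LC-MS quantitation as pmol/mg protein (Bradford), converted to µM using 4 µL cell volume per mg protein. Mean ± SD, three experiments.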

[9] = Drug uptake in human A549 cells at 1 uM incubated for 1 hr followed by compound washout and measured after 8 hrs by LC-MS analysis; assay type: ADME, cell-based; details: a549, 1 h; method in brief: as §2
A549 = test: Ratio of drug uptake in human A549 cells at 1 uM measured after 1 hr to drug uptake in human A549 cells at 1 uM incubated for 1 hr followed by compound washout and measured after 8 hrs; assay type: ADME, cell-based; details: a549, 1 µM; method in brief: as §2
[10] = target: T1, Epidermal growth factor receptor

T1 sequence (P00533 whole entry): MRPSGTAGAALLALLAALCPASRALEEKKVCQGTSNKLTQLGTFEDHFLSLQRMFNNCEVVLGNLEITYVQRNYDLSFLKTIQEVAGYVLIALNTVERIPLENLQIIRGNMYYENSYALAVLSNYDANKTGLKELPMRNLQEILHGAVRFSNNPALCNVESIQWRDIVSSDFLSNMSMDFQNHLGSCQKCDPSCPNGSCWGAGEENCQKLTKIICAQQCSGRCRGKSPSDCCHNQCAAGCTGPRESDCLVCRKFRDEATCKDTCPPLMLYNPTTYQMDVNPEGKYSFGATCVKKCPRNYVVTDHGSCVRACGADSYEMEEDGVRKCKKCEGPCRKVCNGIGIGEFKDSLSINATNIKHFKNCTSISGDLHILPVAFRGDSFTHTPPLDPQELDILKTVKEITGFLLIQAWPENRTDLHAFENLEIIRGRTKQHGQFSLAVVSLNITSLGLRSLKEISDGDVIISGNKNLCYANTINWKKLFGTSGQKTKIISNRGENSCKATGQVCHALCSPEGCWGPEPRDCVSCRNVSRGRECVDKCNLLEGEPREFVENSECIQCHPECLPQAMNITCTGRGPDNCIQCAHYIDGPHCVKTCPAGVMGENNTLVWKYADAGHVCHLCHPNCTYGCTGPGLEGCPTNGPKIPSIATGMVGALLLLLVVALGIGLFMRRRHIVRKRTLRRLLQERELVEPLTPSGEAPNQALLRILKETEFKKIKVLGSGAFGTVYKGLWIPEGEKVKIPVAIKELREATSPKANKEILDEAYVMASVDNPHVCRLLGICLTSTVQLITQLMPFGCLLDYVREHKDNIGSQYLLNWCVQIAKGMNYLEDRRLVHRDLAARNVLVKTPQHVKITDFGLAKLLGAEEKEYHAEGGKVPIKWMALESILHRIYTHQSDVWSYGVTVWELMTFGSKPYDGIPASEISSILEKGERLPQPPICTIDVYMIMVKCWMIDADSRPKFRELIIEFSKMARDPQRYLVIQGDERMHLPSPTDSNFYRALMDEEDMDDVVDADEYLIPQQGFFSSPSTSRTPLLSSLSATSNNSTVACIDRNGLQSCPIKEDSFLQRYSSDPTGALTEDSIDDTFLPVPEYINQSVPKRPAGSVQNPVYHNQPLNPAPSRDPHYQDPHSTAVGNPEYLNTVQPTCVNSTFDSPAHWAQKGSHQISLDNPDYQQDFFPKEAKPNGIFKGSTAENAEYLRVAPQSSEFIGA
Epidermal growth factor receptor (Homo sapiens), P00533 [L858R,T790M], sequence (P00533 whole entry T790M/L858R, looked up): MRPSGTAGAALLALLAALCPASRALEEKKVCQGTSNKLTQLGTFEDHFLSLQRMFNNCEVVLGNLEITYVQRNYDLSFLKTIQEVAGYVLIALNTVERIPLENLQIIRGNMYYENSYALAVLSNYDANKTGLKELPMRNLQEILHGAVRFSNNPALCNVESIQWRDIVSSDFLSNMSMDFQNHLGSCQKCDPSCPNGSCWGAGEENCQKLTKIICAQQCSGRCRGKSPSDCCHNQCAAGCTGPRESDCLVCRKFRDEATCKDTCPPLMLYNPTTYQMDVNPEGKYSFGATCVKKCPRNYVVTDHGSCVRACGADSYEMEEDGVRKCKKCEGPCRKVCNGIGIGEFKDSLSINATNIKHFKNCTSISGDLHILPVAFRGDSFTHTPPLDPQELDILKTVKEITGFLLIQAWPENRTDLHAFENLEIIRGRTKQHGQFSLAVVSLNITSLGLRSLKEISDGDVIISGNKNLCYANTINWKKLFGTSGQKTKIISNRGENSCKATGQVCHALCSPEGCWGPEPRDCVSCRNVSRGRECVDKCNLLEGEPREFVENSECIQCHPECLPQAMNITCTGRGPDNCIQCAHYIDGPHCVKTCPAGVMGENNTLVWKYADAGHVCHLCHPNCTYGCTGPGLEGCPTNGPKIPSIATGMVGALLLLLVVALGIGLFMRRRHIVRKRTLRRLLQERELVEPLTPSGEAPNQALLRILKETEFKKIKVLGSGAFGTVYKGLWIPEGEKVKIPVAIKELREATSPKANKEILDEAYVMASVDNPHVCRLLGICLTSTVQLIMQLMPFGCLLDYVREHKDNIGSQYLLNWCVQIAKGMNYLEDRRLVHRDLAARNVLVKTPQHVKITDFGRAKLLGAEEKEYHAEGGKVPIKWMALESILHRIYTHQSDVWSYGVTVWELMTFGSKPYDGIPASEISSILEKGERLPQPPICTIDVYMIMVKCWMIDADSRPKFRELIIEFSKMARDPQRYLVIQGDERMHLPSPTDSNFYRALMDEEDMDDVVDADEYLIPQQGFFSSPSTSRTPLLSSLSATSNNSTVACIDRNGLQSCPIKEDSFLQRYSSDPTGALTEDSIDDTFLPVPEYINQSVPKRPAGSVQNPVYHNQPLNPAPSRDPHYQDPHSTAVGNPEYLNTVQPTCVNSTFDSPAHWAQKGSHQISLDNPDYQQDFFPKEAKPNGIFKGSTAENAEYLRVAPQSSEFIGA

`CCOc1cc2ncnc(Nc3ccc(F)c(Cl)c3)c2cc1NC(=O)COC(=O)c1ccccc1` showed a T1/2 [1] of over 24 h, an Activity [2] of 11 a.u and an IC50 [3] of 25 nM. For the same compound, the IC50 (NCI-H1975) was 8300 nM, the inhibition [4] was 88% and the inhibition [5] was 89%. The inhibition [6] was 0.5% and the inhibition [7] was 43%.
With `CCOc1cc2ncnc(Nc3ccc(F)c(Cl)c3)c2cc1NC(=O)COC(=O)c1c(C)cccc1C` the T1/2 [1] was over 24 h, the Activity [2] was 5 a.u and the IC50 [3] was 44 nM. The IC50 (NCI-H1975) was 6100 nM, the inhibition [4] was 97% and the inhibition [5] was 97%. It also gave an inhibition [6] of 20% and an inhibition [7] of 16%.
In the case of `CCOc1cc2ncnc(Nc3ccc(F)c(Cl)c3)c2cc1NC(=O)CO`, the T1/2 [1] is reported as over 24 h, the IC50 [3] is reported as 27 nM and the Drug uptake [8] is reported as 132 µM. For the same compound, the Drug uptake [9] was 1.1 µM, the Ratio (A549) was 120 and the IC50 [10] was 0.34 nM. The IC50 (NCI-H1975) was over 10000 nM, the inhibition [4] was 90% and the inhibition [5] was 77%. The inhibition [6] was 0% and the inhibition [7] was 0%.
In the case of `COc1cc2ncnc(Nc3ccc(F)c(Cl)c3)c2cc1OCCCN1CCOCC1` [GEFITINIB], the Drug uptake [8] is reported as 271 µM and the Drug uptake [9] is reported as 2.4 µM.
For `CCOc1cc2ncnc(Nc3ccc(F)c(Cl)c3)c2cc1NC(=O)COC(C)=O`, the T1/2 [1] was 23.3 h, the Activity [2] was 0.64 a.u and the IC50 [3] was 34 nM. For the same compound, the Drug uptake [8] was 5.8 µM, the Drug uptake [9] was under 0.05 µM and the IC50 [10] was 0.52 nM. It also gave an IC50 (NCI-H1975) of 3400 nM, an inhibition [4] of 97% and an inhibition [5] of 75%. It also gave an inhibition [6] of 27% and an inhibition [7] of 68%.
